# ChEMBL document CHEMBL1139250, “2,6,9-Trisubstituted purine derivatives as protein A mimetics for the treatment of autoimmune diseases” (Bioorg Med Chem Lett, 2009)
# pIC50: −log10 of the molar value. Active and inactive are the calls of the source. The rule behind the calls is not given here.
# Biological target: not listed separately
# Assay: (§1) Displacement of protein A from human IgG antibody by competitive ELISA
# Method in brief: (§2)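 Competitive ELISA in which test compounds compete with protein A for binding to human IgG; IC50 determined in PBS.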
row,SMILES,pIC50
1,Nc1cccc(Nc2ncnc3c2ncn3Cc2cccc(Cl)c2)c1,6.40
2,Nc1cccc(Nc2ncnc3c2ncn3Cc2ccc(Cl)cc2)c1,6.30
3,Nc1ccc(CCn2cnc3c(Nc4cccc(N)c4)nc(NC4CCCCC4)nc32)cc1,5.05
4,Nc1cccc(Nc2ncnc3c2ncn3CCCOc2ccccc2)c1,6.22
5,Nc1ccc(Cn2cnc3c(Nc4cccc(N)c4)ncnc32)cc1,6.70
6,CC(C)Nc1nc(Nc2cccc(N)c2)c2ncn(CCc3ccc(N)cc3)c2n1,5.96
7,Nc1ccc(CCn2cnc3c(Nc4cccc(N)c4)ncnc32)cc1,6.00
8,Cc1ccc(CCn2cnc3c(Nc4cccc(N)c4)ncnc32)cc1,5.82
9,Nc1cccc(Nc2ncnc3c2ncn3CCc2ccccc2)c1,5.64
10,Nc1cccc(Nc2ncnc3c2ncn3CC2CC2)c1,6.40
11,CC(Nc1nc(Nc2cccc(N)c2)c2ncn(CCc3ccc(N)cc3)c2n1)c1cccc(N)c1 (configuration not stated),4.85
12,Nc1ccc(CCn2cnc3c(Nc4cccc(N)c4)nc(NCCO)nc32)cc1,4.19
13,Nc1ccc(CCn2cnc3c(Nc4cccc(N)c4)nc(NC4CC4)nc32)cc1,4.89
14,COC(=O)c1ccc(Cn2cnc3c(Nc4cccc(N)c4)ncnc32)cc1,6.52
15,Nc1ccc(CCn2cnc3c(Nc4cccc(N)c4)nc(NCc4ccccc4)nc32)cc1,5.74
16,Nc1cccc(Nc2ncnc3c2ncn3CCc2ccc3ccccc3c2)c1,4.90
17,Nc1ccc(CCn2cnc3c(Nc4cccc(N)c4)nc(NC4CCC4)nc32)cc1,5.64

row,SMILES,pIC50
1,Nc1cccc(Nc2ncnc3c2ncn3Cc2cccc(F)c2)c1,5.74
2,Nc1cccc(Nc2ncnc3c2ncn3Cc2ccc(F)cc2)c1,5.77
3,CC(c1cccc(F)c1)n1cnc2c(Nc3cccc(N)c3)ncnc21 (configuration not stated),6.70
4,CC(C)CNc1nc(Nc2cccc(N)c2)c2ncn(CCc3ccc(N)cc3)c2n1,4.66
5,Nc1cccc(Nc2ncnc3c2ncn3CCOc2ccc(Cl)cc2)c1,6.30
6,Nc1cccc(Nc2ncnc3c2ncn3CCc2cccc(F)c2)c1,6.30
7,Nc1cccc(CCn2cnc3c(Nc4cccc(N)c4)ncnc32)c1,5.29
8,CC(C)(C)CNc1nc(Nc2cccc(N)c2)c2ncn(CCc3ccc(N)cc3)c2n1,5.22
9,Nc1ccc(CCn2cnc3c(Nc4cccc(N)c4)nc(N)nc32)cc1,4.89
10,Nc1ccc(CCn2cnc3c(Nc4cccc(N)c4)nc(NCCCCCCO)nc32)cc1,5.32
11,Nc1ccc(CCn2cnc3c(Nc4cccc(N)c4)nc(NC4CCCC4)nc32)cc1,6.70
12,Nc1cccc(Nc2ncnc3c2ncn3CCOc2ccc(F)cc2)c1,6.52
13,Nc1cccc(Nc2ncnc3c2ncn3CCc2ccc(F)cc2)c1,6.22
14,Nc1cccc(Nc2ncnc3c2ncn3CCc2ccc(Cl)cc2)c1,5.44
15,Nc1ccc(CCn2cnc3c(Nc4cccc(N)c4)nc(NCC4CC4)nc32)cc1,6.22
16,Nc1cccc(Nc2ncnc3c2ncn3CCOc2ccccc2)c1,6.70

# Species: Homo sapiens
# Assay: as §1
# Method in brief: as §2
row,SMILES,Activity
1,Nc1ccc(CCn2cnc3c(NC4CCNC4)ncnc32)cc1 (configuration not stated),inactive
2,Nc1ccc(CCn2cnc3c(Nc4cccc(N)c4)nc(NCCCCO)nc32)cc1,inactive
3,Nc1ccc(CCn2cnc3c(NC4CCCC(N)C4)ncnc32)cc1 (configuration not stated),inactive
4,Nc1ccc(CCn2cnc3c(NCC4CCCNC4)ncnc32)cc1 (configuration not stated),inactive
5,Nc1cccc(Nc2ncnc3c2ncn3CCc2ccc(O)cc2)c1,inactive
6,Nc1ccc(CCn2cnc3c(Nc4cccc(N)c4)nc(F)nc32)cc1,inactive
7,COc1cccc(Nc2ncnc3c2ncn3CCc2ccc(N)cc2)c1,inactive
8,NCCNc1nc(Nc2cccc(N)c2)c2ncn(CCc3ccc(N)cc3)c2n1,inactive
9,Nc1ccc(CCn2cnc3c(N4CCNCC4)ncnc32)cc1,inactive
10,Nc1ccc(CCn2cnc3c(Nc4cccc(F)c4)ncnc32)cc1,inactive

# Tested on: Mus musculus
# Assay: Effect on oxazolone-induced delayed type hypersensitivity in mouse assessed as ear thickness at 50 mg/kg, iv after 7 days challenged with oxazolone on day 3
# Assay type: functional
# Method in brief: (§3)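 Mice dosed intravenously with vehicle or test compound at 50 mg/kg on days 0, 1 and 2. Oxazolone (50 ll) applied to the right ear surface, first challenge day 3, second day 10. Ear thickness measured days 4–7 and 11–14; redness and crust formation also observed. Mice sacrificed day 14.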
row,SMILES,Activity [mm]
1,Nc1ccc(CCn2cnc3c(Nc4cccc(N)c4)ncnc32)cc1,0.19
2,CN(Cc1cnc2nc(N)nc(N)c2n1)c1ccc(C(=O)N[C@@H](CCC(=O)O)C(=O)O)cc1 [METHOTREXATE],0.17

# Tested on: Mus musculus
# Assay: Effect on oxazolone-induced delayed type hypersensitivity in mouse assessed as ear thickness at 50 mg/kg, iv after 14 days challenged with oxazolone on day 10
# Assay type: functional
# Method in brief: as §3
row,SMILES,Activity [mm]
1,Nc1ccc(CCn2cnc3c(Nc4cccc(N)c4)ncnc32)cc1,0.56
2,CN(Cc1cnc2nc(N)nc(N)c2n1)c1ccc(C(=O)N[C@@H](CCC(=O)O)C(=O)O)cc1 [METHOTREXATE],0.46

# Tested on: Mus musculus
# Assay: Effect on oxazolone-induced delayed type hypersensitivity in mouse assessed as ear thickness at 50 or 150 mg/kg, po after 7 days challenged with oxazolone on day 3
# Assay type: functional, organism-based
# Set-up: dose 150 mg/kg
# Method in brief: (§4)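 Oxazolone DTH protocol: 50 ll oxazolone applied to the right ear surface, challenged day 3 and day 10. Ear thickness measured days 4–7 and 11–14. Compound given orally at 50 or 150 mg/kg daily from day 0 to day 13. Hydrocortisone served as comparator.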
row,SMILES,Activity
1,Nc1ccc(CCn2cnc3c(Nc4cccc(N)c4)ncnc32)cc1,Active

# Tested on: Mus musculus
# Assay: Effect on oxazolone-induced delayed type hypersensitivity in mouse assessed as ear thickness at 50 or 150 mg/kg, po after 14 days challenged with oxazolone on day 10
# Assay type: functional, organism-based
# Set-up: dose 150 mg/kg
# Method in brief: as §4
row,SMILES,Activity
1,Nc1ccc(CCn2cnc3c(Nc4cccc(N)c4)ncnc32)cc1,Active

# Tested on: Rattus norvegicus
# Assay: Reduction in synovitis damage in Freund's adjuvant-induced arthritis Lewis rat model at 25 mg/kg, iv after 21 days relative to control
# Assay type: functional
# Set-up: scale not given: the % may be the effect or the level left
# Method in brief: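 Female Lewis rats; arthritis induced by footpad injection of lyophilized Mycobacterium butyricum in mineral oil, monitored for 3 weeks. Intravenous dosing on days −3, −2, −1 pre-adjuvant and days 10, 11, 12 post-adjuvant; body weight recorded. Arthritis (inflammatory) index derived from joint circumference in mm via a geometric formula; incidence and severity scored.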
row,SMILES,Activity [%]
1,Nc1ccc(CCn2cnc3c(Nc4cccc(N)c4)ncnc32)cc1,25
2,CN(Cc1cnc2nc(N)nc(N)c2n1)c1ccc(C(=O)N[C@@H](CCC(=O)O)C(=O)O)cc1 [METHOTREXATE],20

# Tested on: Rattus norvegicus
# Assay: Reduction in synovitis damage in Freund's adjuvant-induced arthritis Lewis rat model at 50 mg/kg, po after 21 days relative to control
# Assay type: functional
# Set-up: scale not given: the % may be the effect or the level left
row,SMILES,Activity [%]
1,Nc1ccc(CCn2cnc3c(Nc4cccc(N)c4)ncnc32)cc1,30
